{
  "source": "ChEMBL document CHEMBL4613270",
  "about": "“Structure-Activity Relationship Study Enables the Discovery of a Novel Berberine Analogue as the RXRα Activator to Inhibit Colon Cancer” (J Med Chem, 2020)",
  "key": {"[1]": {"target": "T1, Retinoic acid receptor RXR-alpha (Homo sapiens) (UniProt P19793)", "T1 sequence (whole entry)": "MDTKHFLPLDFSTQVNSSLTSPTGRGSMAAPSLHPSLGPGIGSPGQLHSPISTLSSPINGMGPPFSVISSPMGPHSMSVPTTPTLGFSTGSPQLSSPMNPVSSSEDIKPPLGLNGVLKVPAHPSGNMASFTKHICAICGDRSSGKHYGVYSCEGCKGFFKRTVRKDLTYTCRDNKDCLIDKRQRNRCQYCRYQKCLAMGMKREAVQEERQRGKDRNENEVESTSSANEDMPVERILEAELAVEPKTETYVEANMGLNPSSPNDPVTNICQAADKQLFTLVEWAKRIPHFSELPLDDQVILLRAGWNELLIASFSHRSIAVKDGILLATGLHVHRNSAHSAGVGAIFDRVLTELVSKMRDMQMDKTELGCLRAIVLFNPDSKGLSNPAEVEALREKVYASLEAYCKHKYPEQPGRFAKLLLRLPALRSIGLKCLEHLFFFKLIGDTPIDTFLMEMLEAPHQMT", "experiment": "Activation of RXRalpha in human SW620 cells assessed as increase transactivational activity on RXRE at 40 to 80 uM incubated for 15 hrs by luciferase reporter gene assay", "type": "cell-based", "settings": "SW-620", "summary_of_the_method": "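Endogenous RXRα transactivation on an RXRE luciferase reporter, lipofection-transfected; compound added 20 h post-transfection for 15 h; lysis in passive lysis buffer at 4 °C, 1 h; firefly and Renilla luciferase activities read by dual-luciferase assay.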"}, "MEF": {"system": "MEF", "experiment": "Toxicity in mouse MEF cells assessed a reduction in cell viability at 6.25 to 100 uM incubated for 15 hrs by MTT assay", "type": "cell-based", "summary_of_the_method": "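HIEC-6 cells grown in MEM with 4% FBS, HEPES, GlutaMAX and 10 ng/mL EGF. MEF cells grown in DMEM high glucose with 10% FBS. Cells plated at 1×10⁴ per well and treated with a concentration series for 15 h. Viability read by MTT: 4 h at 37 °C, DMSO solubilization, absorbance at 570 nm.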"}, "[2]": {"target": "T1, Retinoic acid receptor RXR-alpha (Homo sapiens)", "experiment": "Activation of RXRalpha in human KM12C cells assessed as […] crease in p21 (WAF1/CIP1) mRNA expression at 25 to 50 uM incubated for 15 hrs in presence of RXRalpha shRNA by real-time PCR analysis", "type": "cell-based"}, "[3]": {"target": "T1, Retinoic acid receptor RXR-alpha (Homo sapiens)", "experiment": "Activation of RXRalpha in human SW620 cells assessed as […] in PCNA protein expression at 40 to 80 uM incubated for 15 hrs by Western blot analysis", "type": "cell-based", "settings": "SW-620"}, "[4]": {"target": "T1, Retinoic acid receptor RXR-alpha (Homo sapiens)", "experiment": "Activation of RXRalpha in human KM12C cells assessed as […] protein expression at 25 to 50 uM incubated for 15 hrs by Western blot analysis", "type": "cell-based"}, "[5]": {"target": "T1, Retinoic acid receptor RXR-alpha (Homo sapiens)", "experiment": "Activation of RXRalpha in human KM12C cells assessed as reduction in c-Myc protein expression at 25 to 50 uM incubated for 15 hrs in presence of RXRalpha shRNA by Western blot analysis", "type": "cell-based"}, "[6]": {"target": "T1, Retinoic acid receptor RXR-alpha (Homo sapiens)", "experiment": "Binding affinity to His-tagged RXRalpha LBD (unknown origin) expressed in Escherichia coli strain BL21 (DE3) at 200 uM by STD-NMR spectroscopy"}, "[7]": {"experiment": "Hepatotoxicity in BALB/c mouse xenografted with human KM12C cells assessed as induction of hepatomegaly by measuring body weight ratio at 100 mg/kg, ig dosed daily for 15 days", "type": "toxicity, organism-based", "settings": "in vivo, po, 360 h"}, "[8]": {"target": "T1, Retinoic acid receptor RXR-alpha (Homo sapiens)", "experiment": "Activation of RXRalpha in human KM12C cells assessed as reduction in c-Myc mRNA expression at 25 to 50 uM incubated for 15 hrs in presence of RXRalpha shRNA by real-time PCR analysis", "type": "cell-based"}, "[9]": {"experiment": "Hepatotoxicity in BALB/c mouse xenografted with human KM12C cells assessed as induction of hepatocellular morphology damage at 100 mg/kg, ig dosed daily for 15 days by H and E staining", "type": "toxicity, organism-based", "settings": "in vivo, po, 360 h"}, "KM12C": {"system": "KM12C", "experiment": "Inhibition of cell proliferation of human KM12C cells up to 100 uM in presence of RXRalpha shRNA incubated for 15 hrs by MTT assay", "type": "functional, cell-based", "summary_of_the_method": "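KM12C cells were transfected with control or RXRα-targeting shRNA, seeded at 1×10^4 cells/well and incubated overnight at 37 °C. Compound was then added for 15 h. MTT (5 mg/mL stock) was incubated 4 h at 37 °C, formazan dissolved in DMSO, and absorbance read at 570 nm.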"}},
  "note": "Active and inactive are the calls of the source. No cut-off for these calls is given here.",
  "data": [
    {"compound": "COc1ccc2c(c1)CC[n+]1cc3c(OC)cccc3cc1-2.[Cl-]", "values": [
      {"measurement": "Activity", "setting": "[1]", "result": "Active"},
      {"measurement": "Activity", "setting": "MEF", "result": "Non-Toxic"},
      {"measurement": "Activity", "setting": "[2]", "result": "inactive"},
      {"measurement": "Activity", "setting": "[3]", "result": "Active"},
      {"measurement": "Activity", "setting": "[4]", "result": "Active"},
      {"measurement": "Activity", "setting": "[5]", "result": "inactive"},
      {"measurement": "Activity", "setting": "[6]", "result": "Active"},
      {"measurement": "Activity", "setting": "[7]", "result": "Non-Toxic"},
      {"measurement": "Activity", "setting": "[8]", "result": "inactive"},
      {"measurement": "Activity", "setting": "[9]", "result": "Non-Toxic"},
      {"measurement": "inhibition", "setting": "KM12C", "result": "inactive"}
    ]}
  ]
}
